Screening data: PubChem BioAssay, several laboratories
The list is not random: actives were taken first. Their share in the collection is about 4.1%.
MEKK3 PB1 HTS: MEKK3-MEK5 PB1 interaction, increase or decrease. Q99759. actives 1.4% (n = 290,000). AID 1529. bead-based flow cytometry, Alexa488-MEK5 binding to MEKK3; actives lie on both sides; 0 = blocked by unlabeled MEK5, 100 = vehicle. binding response (% of control), % at 10 µM;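 active = binding response more than 3 SD above or below the average of its plate-row segment, actives on both sides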;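 also: Alexa488 bead fluorescence after subtracting the streptavidin-only scavenger bead signal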
Target sequence (Q99759 whole entry, looked up): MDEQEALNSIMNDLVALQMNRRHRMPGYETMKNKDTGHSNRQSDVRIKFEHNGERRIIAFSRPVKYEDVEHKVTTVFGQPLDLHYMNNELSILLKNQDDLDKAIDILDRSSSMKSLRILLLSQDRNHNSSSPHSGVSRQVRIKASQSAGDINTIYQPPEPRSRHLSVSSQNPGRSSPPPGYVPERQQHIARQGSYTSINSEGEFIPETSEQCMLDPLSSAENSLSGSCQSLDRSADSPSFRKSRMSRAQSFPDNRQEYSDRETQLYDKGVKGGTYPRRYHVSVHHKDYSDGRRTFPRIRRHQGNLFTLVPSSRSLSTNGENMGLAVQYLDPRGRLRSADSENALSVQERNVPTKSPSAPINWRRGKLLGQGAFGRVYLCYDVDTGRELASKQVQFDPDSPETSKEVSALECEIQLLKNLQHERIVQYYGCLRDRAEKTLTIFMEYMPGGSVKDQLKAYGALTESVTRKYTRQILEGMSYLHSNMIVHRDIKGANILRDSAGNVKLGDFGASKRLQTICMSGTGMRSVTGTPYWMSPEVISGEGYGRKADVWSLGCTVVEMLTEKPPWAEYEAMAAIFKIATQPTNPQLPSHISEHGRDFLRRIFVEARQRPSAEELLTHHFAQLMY
MEKK2wt PB1 HTS: raises or lowers MEK5 binding to wildtype human MEKK2 PB1 domain; Q9Y2U5; bead flow cytometry, Alexa488-MEK5 binding to MEKK2 WT; actives lie on both sides; binding response (% of control), % at 10 µM; actives 1.1% (n = 290,000); AID 1531; in the data active = binding response below about 67% or above about 130%
MEKK2 mut-MEK5: signal of MEK5 binding to mutant human MEKK2 PB1 domain. actives 0.35% (n = 290,000). bead flow cytometry, Alexa488-MEK5 binding to MEKK2 mutant. percent response, % at 10 µM; in the data active = percent response above about 24%, passing the limit was not always enough
FID counter: displaces DNA intercalator in HCV helicase counter-screen; DNA fluorescent intercalator displacement, fluorescence; inhibition, % at 7.9 µM; actives 0.17% (n = 290,000); AID 1845; in the data active = inhibition above about 37%;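 also: 0% = vehicle and 100% = reference compound; higher means more ethidium bromide displaced from hairpin DNA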
T cruzi repl: blocks replication of Trypanosoma cruzi; T. cruzi beta-gal in NIH3T3, luminescence, 90 h; actives 1.4% (n = 300,000); inhibition, % (test concentration not listed);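 active = mean inhibition across valid replicates above about 55%, limit read from the data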;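 also: signal also drops with host cell toxicity which is not excluded here; 0% = plate median of DMSO wells and 100% = zero luminescence signal; higher percent means less beta-gal luminescence so fewer parasites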
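assay system = mouse NIH/3T3 fibroblasts infected with β-gal-expressing T. cruzi Tulahuen C4 | input = 5,000 NIH/3T3 host cells per well | buffer or medium = DMEM plus 2% FBS | timing = 3 h host attachment, then at least 90 h co-culture | measured by = GalScreen luminescence, 60 min | evaluation = luminescence reflecting intracellular parasite burden, expressed as percent inhibition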
NS3 helicase inh: HCV NS3 helicase inhibition; NS3 helicase DNA unwinding, Cy5 molecular beacon fluorescence; inhibition, % at 10.9 µM; actives 0.56% (n = 290,000);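 active = inhibition above the mean of all tested compounds plus 3 SD, set per campaign, cut at about 35% in these data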;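 also: 0% = DMSO wells and 100% = thioflavine S control wells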
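Material: hepatitis C virus NS3 helicase domain fragment enzyme; measured by: Cy5 fluorescence, 0 and 60 min reads; control set: DMSO and thioflavine S; incubation: 60 min unwinding reaction at 25 °C after ATP addition; read-out basis: % inhibition from 60/0 min fluorescence ratio, DMSO 0%, thioflavine S 100%; repeats: singlicate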
MEKK2wt confirm: raises or lowers MEK5 binding to wildtype human MEKK2, retest; actives 2.4% (n = 5,900); bead flow cytometry, Alexa488-MEK5 binding to MEKK2 WT; actives lie on both sides; shares compounds with MEKK3 PB1 HTS; AID 1892; binding response (% of control), % at 10 µM; in the data active = binding response below about 16% or above about 210%; inactive = in between
MEKK2mut-MEK5: signal of MEK5 binding to mutant human MEKK2, retest | shares compounds with MEKK3 PB1 HTS | bead flow cytometry, Alexa488-MEK5 binding to MEKK2 mutant | percent response, % at 10 µM | actives 2% (n = 5,900) | AID 1893; in the data active = percent response mostly above about 71%, no sharp cut-off; inactive = mostly below about 38%;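 also: higher means compound restores mutant binding toward wildtype level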
MEKK3 confirm: MEKK3-MEK5 PB1 inhibition, single concentration confirmation; shares compounds with MEKK3 PB1 HTS; bead flow cytometry, Alexa488-MEK5 binding to MEKK3; hits give low values; binding response (% of control), % at 10 µM; actives 1.8% (n = 5,900); AID 1894;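 active = binding response below 72% of control, or above a set upper limit, though filed actives all read lower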;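 also: 100% = DMSO only wells and 0% = binding blocked by excess unlabeled MEK5; lower values mean stronger disruption of MEK5 binding to MEKK3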
An asterisk follows results filed as active; . = no result shown; [ ] = remark or other dose.

SMILES	MEKK3 PB1 HTS	MEKK2wt PB1 HTS	MEKK2 mut-MEK5	FID counter	T cruzi repl	NS3 helicase inh	MEKK2wt confirm	MEKK2mut-MEK5	MEKK3 confirm
CCOC(=O)c1sc(Nc2ccccc2Cl)nc1C	102	106	1	-13	2	-15	.	.	.
CC(C)(C)NC(=O)COC(=O)c1ccc(Cl)c(S(N)(=O)=O)c1	69	78	-2	2	.	11	.	.	.
Cc1ccc(C)c(NC(=O)NNS(=O)(=O)c2ccc(C)c(C)c2)c1	97	96	-5	-32	-6	9	.	.	.
C/C=C(/C)C(=O)O[C@H]1[C@@H](O)c2c(ccc3ccc(=O)oc23)OC1(C)C	123*	101	11	-26	-2	5	103	8	100
O=C(CCCN1C(=O)/C(=C/c2cccs2)SC1=S)Nc1cccc(C(=O)O)c1	125	109	0	-17	-4	18	.	.	.
Cc1cc(/C=N/NC(=O)c2ccncc2)c(C)n1-c1ccccc1	111	106	1	-8	5	13	.	.	.
COc1cccc(OC)c1CC1SC(=O)NC1=O (stereo unspecified)	104	102	-2	-3	7	-20	.	.	.
Cc1nn(Cc2ccccc2)c(Cl)c1C(=O)OCC(=O)NC(=O)NC12CC3CC(CC(C3)C1)C2	145*	106	1	-1	23	0	98	-7	101
CCOC(=O)COc1cccc(C2NC(=O)c3ccccc3O2)c1 (stereo unspecified)	105	108	4	-19	-15	4	.	.	.
Cc1ccc2nc(Cl)c(C3CC(c4cccs4)=NN3C(=O)CCC(=O)O)cc2c1 (stereo unspecified)	139*	103	-1	-18	-3	5	86	0	90
CC(C)Oc1ccc(C(=O)N2CCCc3ccccc32)cc1	123*	117	7	-26	-10	-9	102	2	105
CN1CCCN(C(=O)c2c(F)cccc2Cl)CC1	102	100	2	1	2	1	.	.	.
CN(CC(=O)NCCc1ccc(F)cc1)Cc1cccc(Cl)c1	5.0*[inhibitor]	6.0*[inhibitor]	-28	-11	2	-10	108	9	108
O=C(COc1coc(CN2CCCc3ccccc32)cc1=O)Nc1ccccc1	.	.	.	.	-2	.	.	.	.
c1ccc2c(NCCc3c[nH]c4ccccc34)c3ccccc3nc2c1	112	220*	48*	21	63*	-56	176	46	106
CC(Sc1nnc(Cc2ccc3c(c2)OCO3)o1)C(N)=O (stereo unspecified)	133*	116	5	-2	-5	1	101	-4	99
Cc1ccc2c(c1)c1c3n2CCN=C3CCC1	89	91	-4	1	2	-3	.	.	.
O=C(Nc1cccc(S(=O)(=O)N2CCCCCC2)c1)c1ccc2c(c1)OCO2	140*	105	-1	-9	-21	5	101	-3	106
CN(C)CCCNC(=S)N(CCCN(C)C)Cc1cc2cc3c(cc2[nH]c1=O)OCO3	101	112	8	17	-7	-4	.	.	.
Cc1ccc(-c2nnnn2-c2ccc(C)cc2)cc1	2.0*[inhibitor]	1.0*[inhibitor]	-84	-12	-2	-2	105	11	103
CCCC(CCC(=O)Nc1ccc(C(=O)OC)cc1)C(=O)O (stereo unspecified)	125*	124	13	-5	-1	1	98	-3	101
CCN(CC)CCN(C(=O)c1ccc2ccccc2c1)c1nc2cc3c(cc2s1)OCO3	105	135*	21	9	34	-20	116	5	100
CC12C(=O)N(c3ccccc3C(=O)O)C(=O)C1C1C=CC2C1 (stereo unspecified)	107	110	9	4	-2	-13	.	.	.
O=C(NCCCN1CCCCCC1)c1ccc2c(Cl)c3c(nc2c1)CCCC3	107	160*	-1	-1	7	-21	172	47	105
COCCSc1nnc(NS(=O)(=O)c2ccc(F)cc2)s1	136*	119	0	-5	-1	19	105	19	106
SMILES	MEKK3 PB1 HTS	MEKK2wt PB1 HTS	MEKK2 mut-MEK5	FID counter	T cruzi repl	NS3 helicase inh	MEKK2wt confirm	MEKK2mut-MEK5	MEKK3 confirm
O=C(NCc1ccco1)c1cc2cc(Br)ccc2o1	97	95	-5	-8	-3	3	.	.	.
CS(=O)(=O)N1N=C(c2cccs2)CC1c1ccccc1F (stereo unspecified)	99	-4.0*[inhibitor]	3	-5	-11	12	102	6	105
Cc1onc(-c2ccccc2)c1C(=O)Nc1nnc(CC(C)C)s1	96	96	-5	-31	-8	-1	.	.	.
Cc1ccc(Oc2cc([N+](=O)[O-])cc3c2C(=O)Nc2ccccc2O3)cc1	130*	94	-2	-4	6	6	95	-4	100
Fc1cccc(NCCc2c[nH]c3ccccc23)n1	105	104	4	-1	-5	-10	.	.	.
CC1=C(C#N)C(=O)NC(=O)/C1=C/c1ccc(-c2ccc(S(N)(=O)=O)cc2)o1	7.0*[inhibitor]	3.0*[inhibitor]	-13	-11	-2	-6	82	-12	88
CC1CCCC2(C1)NC(=S)N(c1ccccc1)N2 (stereo unspecified)	93	95	-1	4	-7	6	.	.	.
CC(C)C(NC(=O)c1ccc(F)cc1)C(=O)NCC1CCCO1 (stereo unspecified)	103	103	0	-4	-12	6	.	.	.
Cc1ccc2oc(-c3cc(NC(=O)c4ncn[nH]4)ccc3O)nc2c1	106	106	12	-3	-36	5	.	.	.
CN(C)C(CNC(=O)C1CCN(C(=O)/C=C/c2ccccc2)CC1)c1ccccc1 (stereo unspecified)	103	114	1	4	-14	-17	.	.	.
CCCSc1cc(NCCOC(=O)CCC)c([N+](=O)[O-])c2nonc12	116	103	0	7	10	-3	.	.	.
CN(CC(=O)Nc1ccc(Cl)c(Cl)c1)C(=O)CC1OC(=O)c2ccccc21 (stereo unspecified)	.	.	.	.	-6	.	.	.	.
